The text below walks through data of ChEMBL document CHEMBL2157892, “Modifications around the hydroxamic acid chelating group of fosmidomycin, an inhibitor of the metalloenzyme 1-deoxyxylulose 5-phosphate reductoisomerase (DXR)” (Bioorg Med Chem Lett, 2012).

The source made the active and inactive calls. No cut-off for these calls is given here.

Data set [1] in a line: Inhibition of Escherichia coli recombinant His6-tagged DXR expressed in Escherichia coli XL-1 blue using DXP as substrate after 5 mins by spectrophotometric analysis. In a few lines:
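Recombinant His-tagged E. coli DXR. DXP-to-MEP conversion followed as NADPH consumption at 340 nm by UV–visible spectrophotometry, assay pH 7.5. Enzyme, NADPH and inhibitor were not pre-incubated; the reaction was started by adding DXP. IC50 derived from the rate data.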

The nature of data set [2]: Inhibition of Escherichia coli recombinant His6-tagged DXR expressed in Escherichia coli XL-1 blue using DXP as substrate incubated for 2 mins prior to substrate addition measured after 5 mins by spectrophotometric analysis. In short, it runs like this:
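His-tagged E. coli DXR, assayed at pH 7.5. Inhibitor was pre-incubated with enzyme and NADPH for 2 min at 37 °C, then DXP was added to start the reaction. Activity was read as NADPH consumption at 340 nm on a UV–visible spectrophotometer, and IC50 was derived from it.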

The subject of data set [3] is Escherichia coli. The experiment in a line: Inhibition of Escherichia coli recombinant His6-tagged DXR expressed in Escherichia coli XL-1 blue using DXP as substrate at 1000 uM after 5 mins by spectrophotometric analysis.
For data set [4], the system named is Escherichia coli. The experiment in a line: Inhibition of Escherichia coli recombinant His6-tagged DXR expressed in Escherichia coli XL-1 blue using DXP as substrate at 1000 uM incubated for 2 mins prior to substrate addition measured after 5 mins by spectrophotometric analysis.
Data set [5] deals with Escherichia coli. The experiment in a line: Ratio of IC50 for Escherichia coli recombinant His6-tagged DXR without preincubation to IC50 for Escherichia coli recombinant His6-tagged DXR with preincubation.
Data set [6] in a line: Drug degradation assessed as carbon disulfide production at pH 7.5. It counts as physicochemical. The note with it: buffer.

For the compound `CSC(=S)NCCP(=O)(O)O`, the IC50 in data set [1] was found to be 2800 µM; in data set [2] it was 2700 µM.
As for `O=P(O)(O)CCCc1cccc(O)c1O`, the inhibition result with Escherichia coli [3] and in the data set on Escherichia coli [4] was “inactive” each time.
`CN(O)C(=O)CCCP(=O)(O)O`: the IC50 in data set [1] is 0.5 µM; in data set [2], 0.048 µM. Besides, the Ratio IC50 with Escherichia coli [5] was determined as 10.
As to `CN(CCCP(=O)([O-])O)C(=S)[S-].[Na+].[Na+]`, the inhibition entry with Escherichia coli [3] and in the data set with Escherichia coli [4] was “inactive” in each case. In data set [6], the Drug degradation entry was “Active”.
With `CONC(=O)CCCP(=O)(O)O`, the values for the IC50 in data set [1] and in data set [2] were 11500 µM and 930 µM, respectively.
Turning to `O=CN(O)CCCP(=O)(O)O` [FOSMIDOMYCIN], the IC50 in data set [1] was determined as 0.25 µM; in data set [2] it was 0.032 µM. Besides, in the data set with Escherichia coli [5], the Ratio IC50 was found to be 8.
`O=P(O)(O)CCc1cccc(O)c1O`: the IC50 in data set [1] was 2000 µM; in data set [2], 1200 µM.
As for `CON(C)C(=O)CCCP(=O)(O)O`, the IC50 in data set [1] stood at 6900 µM; in data set [2], 3800 µM.
Regarding `CSC(=S)N(C)CCCP(=O)(O)O`, the inhibition result in the data set on Escherichia coli [3] and with Escherichia coli [4] was “inactive” throughout.
For `NNC(=O)CCCP(=O)(O)O`, the IC50 in data set [1] amounted to 1800 µM; in data set [2] it was 1000 µM.
With `CN(CCP(=O)([O-])O)C(=S)[S-].[Na+].[Na+]`, the inhibition entry in the data set with Escherichia coli [3] and in the data set with Escherichia coli [4] was “inactive” in each case. The Drug degradation entry in data set [6] is recorded as “Active”.
